Legend:
Blood [1] = experiment: Biodistribution in mouse S180 cells xenografted Kunming mouse blood at 10 to 20 uCi, iv after 15 mins by gamma counting; type: ADME, organism-based, CCRF S-180; details: in vivo, 0.25 h
Muscle tissue [2] = experiment: Biodistribution in mouse S180 cells xenografted Kunming mouse muscle at 10 to 20 uCi, iv after 15 mins by gamma counting; type: ADME, organism-based, CCRF S-180; details: in vivo, 0.25 h
[3] = Ratio of drug uptake in tumor to blood of mouse S180 cells xenografted Kunming mouse at 10 to 20 uCi, iv after 15 mins by gamma counting; type: ADME, organism-based, CCRF S-180; details: tumour, 0.25 h
Stomach [4] = experiment: Biodistribution in mouse S180 cells xenografted Kunming mouse stomach at 10 to 20 uCi, iv after 15 mins by gamma counting; type: ADME, organism-based, CCRF S-180; details: in vivo, 0.25 h
How it was run: (§1)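 Female Kunming mice with subcutaneous S180 tumors (5 × 10^6 cells into right front flank, no anesthesia), used 7–14 days after inoculation at 18–22 g. Tracer in saline (10–20 µCi, 100 µL) given by tail vein; mice killed at 5, 15, 30, 60 and 120 min. Tissues excised, blotted, weighed and gamma-counted with decay correction. Reported as %ID/g, mean ± SD, n = 4.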

[5] = Ratio of drug uptake in tumor to brain of mouse S180 cells xenografted Kunming mouse at 10 to 20 uCi, iv after 5 mins by gamma counting; type: ADME, organism-based, CCRF S-180; details: in vivo
Blood [6] = experiment: Biodistribution in mouse S180 cells xenografted Kunming mouse blood at 10 to 20 uCi, iv after 30 mins by gamma counting; type: ADME, organism-based, CCRF S-180; details: in vivo, 0.5 h
[7] = Ratio of drug uptake in tumor to blood of mouse S180 cells xenografted Kunming mouse at 10 to 20 uCi, iv after 5 mins by gamma counting; type: ADME, organism-based, CCRF S-180; details: tumour
Plasma = experiment: Metabolic stability in mouse plasma at 100 to 150 uCi after 3 hrs by HPLC analysis; type: ADME, cell-free
How it was run: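 Radiotracer (100–150 µCi, 50 µL) incubated in 0.5 mL mouse plasma for 3 h. Plasma then mixed with 1 mL CH3CN and centrifuged 5 min at 13,200 rpm. Supernatant passed through a C18 Sep-Pak and analysed by HPLC.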

Brain [8] = experiment: Biodistribution in mouse S180 cells xenografted Kunming mouse brain at 10 to 20 uCi, iv after 5 mins by gamma counting; type: ADME, organism-based, CCRF S-180; details: in vivo
Stomach [9] = experiment: Biodistribution in mouse S180 cells xenografted Kunming mouse stomach at 10 to 20 uCi, iv after 30 mins by gamma counting; type: ADME, organism-based, CCRF S-180; details: in vivo, 0.5 h; how it was run: as §1
Brain [10] = experiment: Biodistribution in mouse S180 cells xenografted Kunming mouse brain at 10 to 20 uCi, iv after 30 mins by gamma counting; type: ADME, organism-based, CCRF S-180; details: in vivo, 0.5 h
[11] = Ratio of drug uptake in tumor to blood of mouse S180 cells xenografted Kunming mouse at 10 to 20 uCi, iv after 60 mins by gamma counting; type: ADME, organism-based, CCRF S-180; details: tumour, 1 h
Stomach [12] = experiment: Biodistribution in mouse S180 cells xenografted Kunming mouse stomach at 10 to 20 uCi, iv after 60 mins by gamma counting; type: ADME, organism-based, CCRF S-180; details: in vivo, 1 h; how it was run: as §1
[13] = Ratio of drug uptake in tumor to blood of mouse S180 cells xenografted Kunming mouse at 10 to 20 uCi, iv after 30 mins by gamma counting; type: ADME, organism-based, CCRF S-180; details: tumour, 0.5 h
Stomach [14] = experiment: Biodistribution in mouse S180 cells xenografted Kunming mouse stomach at 10 to 20 uCi, iv after 120 mins by gamma counting; type: ADME, organism-based, CCRF S-180; details: in vivo, 2 h; how it was run: as §1
[15] = Ratio of drug uptake in tumor to muscle of mouse S180 cells xenografted Kunming mouse at 10 to 20 uCi, iv after 5 mins by gamma counting; type: ADME, organism-based, CCRF S-180; details: in vivo
Muscle tissue [16] = experiment: Biodistribution in mouse S180 cells xenografted Kunming mouse muscle at 10 to 20 uCi, iv after 60 mins by gamma counting; type: ADME, organism-based, CCRF S-180; details: in vivo, 1 h
Stomach [17] = experiment: Biodistribution in mouse S180 cells xenografted Kunming mouse stomach at 10 to 20 uCi, iv after 5 mins by gamma counting; type: ADME, organism-based, CCRF S-180; details: in vivo; how it was run: as §1
[18] = Octanol-water partition coefficient, log P at pH 7.4 after 5 mins; type: physicochemical
How it was run: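 Shake-flask partition using 2.5 mL n-octanol and 2.5 mL 0.01 M PBS pH 7.4, with 0.01 mL radioactive sample added. Mixed vigorously for 5 min at room temperature, then centrifuged. Radioactivity counted in 0.01 mL of each phase.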

Heart [19] = experiment: Biodistribution in mouse S180 cells xenografted Kunming mouse heart at 10 to 20 uCi, iv after 60 mins by gamma counting; type: ADME, organism-based, CCRF S-180; details: in vivo, 1 h
Heart [20] = experiment: Biodistribution in mouse S180 cells xenografted Kunming mouse heart at 10 to 20 uCi, iv after 30 mins by gamma counting; type: ADME, organism-based, CCRF S-180; details: in vivo, 0.5 h
Muscle tissue [21] = experiment: Biodistribution in mouse S180 cells xenografted Kunming mouse muscle at 10 to 20 uCi, iv after 30 mins by gamma counting; type: ADME, organism-based, CCRF S-180; details: in vivo, 0.5 h
[22] = Biodistribution in mouse S180 cells xenografted Kunming mouse tumor at 10 to 20 uCi, iv after 15 mins by gamma counting; type: ADME, organism-based, Neoplasm, CCRF S-180; details: in vivo, 0.25 h
Liver = experiment: Biodistribution in mouse S180 cells xenografted Kunming mouse liver at 10 to 20 uCi, iv after 15 mins by gamma counting; type: ADME, organism-based, CCRF S-180; details: in vivo, 0.25 h

Row | Drug uptake (Blood [1]) [% ID/g] | Drug uptake (Muscle tissue [2]) [% ID/g] | Ratio [3] | Ratio [5] | Drug uptake (Blood [6]) [% ID/g] | Ratio [7] | Drug uptake (Brain [8]) [% ID/g] | Drug uptake (Brain [10]) [% ID/g] | Ratio [11] | Ratio [13] | Ratio [15] | Drug uptake (Muscle tissue [16]) [% ID/g] | Drug uptake (Heart [19]) [% ID/g] | Drug uptake (Heart [20]) [% ID/g] | Drug uptake (Muscle tissue [21]) [% ID/g] | Drug uptake [22] [% ID/g] | Drug uptake (Liver) [% ID/g] | Structure (SMILES) | other results
1 | 2.25 | 1.22 | 0.63 | 2.21 | 1.36 | 0.72 | 1.03 | 0.31 | 1.43 | 1.09 | 1.28 | 0.62 | 1.08 | 1.76 | 1.17 | 1.41 | 4.02 | CCCc1nc2c(C)cc(C(=O)O)cc2n1CC[18F] | Drug uptake (Stomach [4]): 4.33 % ID/g; Stability (Plasma): Stable; Drug uptake (Stomach [9]): 3.87 % ID/g; Drug uptake (Stomach [12]): 3.23 % ID/g; Drug uptake (Stomach [14]): 1.14 % ID/g; Drug uptake (Stomach [17]): 5.52 % ID/g; logD at 5 min [18]: -0.5
2 | 3.3 | 3.34 | 0.76 | 2.1 | 3.23 | 0.31 | 0.99 | 1.29 | 1.1 | 1.02 | 0.72 | 2.37 | 3.14 | 3.27 | 2.69 | 2.5 | 5.6 | N[C@@H](Cc1ccc(OCC[18F])cc1)C(=O)O [FLORETYROSINE F18] | –
3 | 0.46 | 1.14 | 3.42 | 0.53 | 0.16 | 1.17 | 2.4 | 3.07 | 19.47 | – | 0.81 | 0.97 | 3.24 | 2.69 | 1.07 | 1.56 | 0.47 | OC[C@H]1O[C@@H](O)[C@H]([18F])[C@@H](O)[C@@H]1O [FLUDEOXYGLUCOSE-F18] | –

From ChEMBL document CHEMBL1156163, “(18)F Labeled benzimidazole derivatives as potential radiotracer for positron emission tomography (PET) tumor imaging” (Bioorg Med Chem, 2010)
